Experimental data published in ChEMBL document CHEMBL1933023, “Novel immunomodulators based on an oxazolin-2-one-4-carboxamide scaffold” (Bioorg Med Chem Lett, 2012).

Experiments:
[1] = target: T1, Sphingosine 1-phosphate receptor 1 (Homo sapiens, UniProt P21453); assay: Agonist activity at EGFP-tagged S1P1 receptor expressed in human […] cells assessed as receptor internalization in endosomes after 60 mins; format: functional, cell-based
Outline: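 S1P1 Redistribution assay measuring agonist activity; EC50 values reported in μM.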

[2] = Cytotoxicity against HLF cells; format: cell-based; details: human, read-out: TC50 (the source's name)
Outline: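 Cytotoxicity was determined by the MTT method in HLF cells; TC50 values reported in μM.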

[3] = system: Mus musculus; assay: Immunosuppressant activity in Balb/C mouse assessed as decrease in circulating CD3+ T cells at 1 mg/kg, po measured after 30 mins by flow cytometric analysis; format: functional, T-cell; set-up: scale not given: the % may be the effect or the level left
Outline: (§1)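 Oral dosing of BALB/C mice at 0.1, 0.3, 1, 3 or 10 mg/kg. Peripheral blood CD3+ T cells were counted, and the result is expressed as percent decrease of CD3+ cells.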

[4] = system: Mus musculus; assay: Immunosuppressant activity in Balb/C mouse assessed as decrease in circulating CD3+ T cells at 0.1 mg/kg, po measured after 30 mins by flow cytometric analysis; format: functional, T-cell; set-up: scale not given: the % may be the effect or the level left; outline: as §1
[5] = target: T1, Sphingosine 1-phosphate receptor 1; details: UOS2, 3 uM
[6] = target: T1, Sphingosine 1-phosphate receptor 1; details: UOS2, 10 uM
[7] = system: Mus musculus; assay: Immunosuppressant activity in Balb/C mouse assessed as decrease in circulating CD3+ T cells at 0.3 mg/kg, po measured after 30 mins by flow cytometric analysis; format: functional, T-cell; set-up: scale not given: the % may be the effect or the level left; outline: as §1
[8] = system: Mus musculus; assay: Immunosuppressant activity in Balb/C mouse assessed as decrease in circulating CD3+ T cells at 3 mg/kg, po measured after 30 mins by flow cytometric analysis; format: functional, T-cell; set-up: scale not given: the % may be the effect or the level left; outline: as §1
[9] = system: Mus musculus; assay: Immunosuppressant activity in Balb/C mouse assessed as decrease in circulating CD3+ T cells at 10 mg/kg, po measured after 30 mins by flow cytometric analysis; format: functional, T-cell; set-up: scale not given: the % may be the effect or the level left; outline: as §1
[10] = system: Mus musculus; assay: Immunosuppressant activity in po dosed Balb/C mouse assessed as decrease in circulating CD3+ T cells measured after 30 mins by flow cytometric analysis; format: functional, organism-based; details: T-cell; outline: as §1
[11] = system: S1P1 receptor; assay: Therapeutic index, ratio of TC50 for HLF cells to EC50 for S1P1 receptor; format: cell-based; details: human, read-out: TI
[12] = Ratio of TC50 for compound to FTY720 for HLF cells; format: ADME, cell-based; details: human
[13] = target: T2, Sphingosine 1-phosphate receptor 4 (Homo sapiens, UniProt O95977); assay: Agonist activity at human S1P4 expressed in CHO cells after 60 mins by [35S]GTPgammaS binding assay; format: functional, cell-based
T2 sequence (O95977 whole entry): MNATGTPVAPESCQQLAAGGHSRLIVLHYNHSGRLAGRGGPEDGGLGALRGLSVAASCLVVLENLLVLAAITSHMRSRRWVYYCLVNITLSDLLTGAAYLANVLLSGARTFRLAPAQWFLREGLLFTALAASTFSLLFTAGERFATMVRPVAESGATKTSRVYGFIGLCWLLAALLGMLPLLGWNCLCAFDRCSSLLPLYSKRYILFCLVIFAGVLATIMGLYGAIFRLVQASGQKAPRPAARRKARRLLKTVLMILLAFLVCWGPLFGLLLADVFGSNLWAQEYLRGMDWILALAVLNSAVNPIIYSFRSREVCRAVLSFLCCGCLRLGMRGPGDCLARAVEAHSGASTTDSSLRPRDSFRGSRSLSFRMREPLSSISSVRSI

T1 sequence (P21453 whole entry): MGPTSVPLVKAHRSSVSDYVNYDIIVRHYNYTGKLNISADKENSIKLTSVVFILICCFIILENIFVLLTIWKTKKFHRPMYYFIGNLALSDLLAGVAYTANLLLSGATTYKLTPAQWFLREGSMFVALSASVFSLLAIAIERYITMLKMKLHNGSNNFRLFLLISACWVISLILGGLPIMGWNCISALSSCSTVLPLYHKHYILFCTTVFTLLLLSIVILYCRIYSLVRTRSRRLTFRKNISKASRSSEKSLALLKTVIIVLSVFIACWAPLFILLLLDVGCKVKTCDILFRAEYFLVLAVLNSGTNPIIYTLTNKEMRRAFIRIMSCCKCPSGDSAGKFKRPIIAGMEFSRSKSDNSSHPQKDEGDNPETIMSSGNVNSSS

| EC50 ([1]; read-out: EC50) [µM] | Compound | CC50 [2] [µM] | selectivity ratio [11] | selectivity ratio [12] | other results |
| --- | --- | --- | --- | --- | --- |
| – | Cc1ccccc1COc1ccc(CCC2(C(N)=O)COC(=O)N2)cc1 (stereo unspecified) | – | – | – | EC50 ([1]; uos2): Not Active |
| – | CCCCCCCCc1ccc(CCC(N)(CO)CO)cc1.Cl [FINGOLIMOD HYDROCHLORIDE] | 3.15 | – | – | Activity [3]: 79%; Activity [4]: 9.7%; Emax [5]: 37%; Emax [6]: 54%; Activity [7]: 47.2%; Activity [8]: 80.7%; Activity [9]: 86.6% |
| 2.84 | CCCCCCCCOc1ccc(CCC2(C(N)=O)COC(=O)N2)cc1 (stereo unspecified) | 121 | 42.6 | – | Activity [10]: Dose-dependent effect; Activity [3]: 20%; Activity [7]: 1.7%; Activity [8]: 53%; Activity [9]: 84.3% |
| > 100 | NC(=O)C1(CCc2ccc(OCc3ccccc3Cl)cc2)COC(=O)N1 (stereo unspecified) | – | – | – | – |
| 2.72 | CC(C)(C)c1ccc(COc2ccc(CCC3(C(N)=O)COC(=O)N3)cc2)cc1 (stereo unspecified) | 25.4 | 9.35 | 8 | – |
| 3.63 | NC(=O)C1(CCc2ccc(OCCCc3ccccc3)cc2)COC(=O)N1 (stereo unspecified) | 26.4 | 7.28 | 8 | – |
| 1.1 | NC(=O)C1(CCc2ccc(OCc3ccc(Cl)cc3)cc2)COC(=O)N1 (stereo unspecified) | 27.9 | 25.4 | 8 | – |
| – | CCCCCCCCc1ccc(CC[C@](N)(CO)COP(=O)(O)O)cc1 [FTY720-P] | – | – | – | IC50 [13]: 0.0022 µM |
